The source of these data is ChEMBL document CHEMBL4834405, “Structure-Based Design of High-Affinity Macrocyclic FKBP51 Inhibitors” (J Med Chem, 2021).

Test [1] concerns the target T1, Peptidyl-prolyl cis-trans isomerase FKBP5 (Homo sapiens, UniProt Q13451).
T1 sequence (Q13451 whole entry): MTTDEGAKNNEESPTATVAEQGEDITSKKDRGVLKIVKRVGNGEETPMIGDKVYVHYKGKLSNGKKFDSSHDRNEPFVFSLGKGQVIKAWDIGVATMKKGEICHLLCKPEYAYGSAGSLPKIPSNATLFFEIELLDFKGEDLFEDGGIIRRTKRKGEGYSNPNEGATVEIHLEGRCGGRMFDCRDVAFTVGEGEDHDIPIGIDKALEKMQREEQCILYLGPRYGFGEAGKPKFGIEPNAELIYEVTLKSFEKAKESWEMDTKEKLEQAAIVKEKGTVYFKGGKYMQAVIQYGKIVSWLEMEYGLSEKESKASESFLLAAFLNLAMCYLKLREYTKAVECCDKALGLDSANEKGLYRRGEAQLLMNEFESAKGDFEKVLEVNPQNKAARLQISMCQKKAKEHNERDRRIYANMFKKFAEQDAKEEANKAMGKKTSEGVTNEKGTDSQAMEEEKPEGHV
Nature of the test: Binding affinity to FKBP51 FK1 domain (unknown origin) assessed as dissociation constant at 25 degreeC by isothermal titration calorimetric analysis. A digest of the protocol:
(§1)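 FKBP51 FK1 domain, ITC at 25 °C in 20 mM HEPES pH 8.0, 20 mM NaCl. Standard setup: 10 μM protein in cell with 0.5% DMSO, 100 μM ligand in syringe. Reverse setup for poorly soluble ligand: 10 μM ligand in cell with 5% DMSO, 100 μM protein in syringe. 18 × 2 μL injections, one-site binding fit, triplicates, weighted SD that includes fit errors.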

Test [2] addresses T2, Peptidyl-prolyl cis-trans isomerase FKBP5 (Homo sapiens) (UniProt Q13451).
T2 sequence (whole entry): T1 sequence (Q13451 whole entry)
The experiment in a line: Binding affinity to FKBP51 FK1 domain (unknown origin) assessed as gibbs free energy change by isothermal titration calorimetric analysis. A digest of the protocol:
as §1
(Isothermal titration calorimetry measures the heat released or taken up as one component is titrated into another.)

Test [3] addresses T2, Peptidyl-prolyl cis-trans isomerase FKBP5 (Homo sapiens). Nature of the test: Binding affinity to FKBP51 FK1 domain (unknown origin) assessed as change in enthalpy by isothermal titration calorimetric analysis. A digest of the protocol:
as §1

Test [4] concerns the target T1, Peptidyl-prolyl cis-trans isomerase FKBP5. Nature of the test: Displacement of fluorescent tracer 5-(3-(4-((1S,5S,6S)-10-(3,5-dichlorophenylsulfonyl)-2-oxo-3-(pyridin-3-ylmethyl)-3,10-diazabicyclo[4.3.1]decan-5-yl)-1H-1,2,3-triazol-1-yl)propylcarbamoyl)-2-(6-(dimethylamino)-3-(dimethyliminio)-3H-xanthen-9-yl)benzoate from recombinant full length C-terminal FLAG-tagged FKBP51 (unknown origin) expressed in Escherichia coli BL21 (DE3) cells incubated for 30 mins by fluorescence polarisation competition binding assay. Background: Fluorescence polarisation rises when a labelled molecule tumbles more slowly, as on binding a larger partner.

Test [5] concerns the target T3, Peptidyl-prolyl cis-trans isomerase FKBP4 (Homo sapiens, UniProt Q02790).
T3 sequence (Q02790 whole entry): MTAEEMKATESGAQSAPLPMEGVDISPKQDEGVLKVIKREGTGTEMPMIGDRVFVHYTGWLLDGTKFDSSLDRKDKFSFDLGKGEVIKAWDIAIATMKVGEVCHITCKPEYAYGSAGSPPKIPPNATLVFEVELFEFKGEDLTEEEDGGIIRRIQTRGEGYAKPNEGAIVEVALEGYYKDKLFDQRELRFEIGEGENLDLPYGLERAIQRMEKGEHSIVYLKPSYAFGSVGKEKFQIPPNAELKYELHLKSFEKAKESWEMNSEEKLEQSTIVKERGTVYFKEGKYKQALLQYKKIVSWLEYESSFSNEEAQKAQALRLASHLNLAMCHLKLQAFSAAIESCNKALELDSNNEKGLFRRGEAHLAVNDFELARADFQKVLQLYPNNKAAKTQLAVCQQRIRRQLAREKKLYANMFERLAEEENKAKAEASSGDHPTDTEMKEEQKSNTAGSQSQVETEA
The experiment in a line: Displacement of fluorescent tracer 5-(3-(4-((1S,5S,6S)-10-(3,5-dichlorophenylsulfonyl)-2-oxo-3-(pyridin-3-ylmethyl)-3,10-diazabicyclo[4.3.1]decan-5-yl)-1H-1,2,3-triazol-1-yl)propylcarbamoyl)-2-(6-(dimethylamino)-3-(dimethyliminio)-3H-xanthen-9-yl)benzoate from recombinant full length C-terminal FLAG-tagged FKBP52 (unknown origin) expressed in Escherichia coli BL21 (DE3) cells incubated for 30 mins by fluorescence polarisation competition binding assay. A digest of the protocol:
(§2)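 Competitive FP in 150 mM NaCl, 20 mM HEPES pH 8.0, 0.002% Triton X-100. Ligand 1:1 serially diluted in DMSO and premixed with fluorescent tracer, tracer working solution 11.9 nM (FKBP12.6, 51FK1, 52FK1) or 5.95 nM (FKBP12) before final 10-fold dilution into protein. 30 min at room temperature, read at ex/em 535/590 nm. Weighted SD from at least two independent runs.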

A short description of test [6]: (§3) Selectivity ratio of Kd for displacement of fluorescent tracer 5-(3-(4-((1S,5S,6S)-10-(3,5-dichlorophenylsulfonyl)-2-oxo-3-(pyridin-3-ylmethyl)-3,10-diazabicyclo[4.3.1]decan-5-yl)-1H-1,2,3-triazol-1-yl)propylcarbamoyl)-2-(6-(dimethylamino)-3-(dimethyliminio)-3H-xanthen-9-yl)benzoate from recombinant full length C-terminal FLAG-tagged FKBP52 (unknown origin) to Kd for displacement of fluorescent tracer 5-(3-(4-((1S,5S,6S)-10-(3,5-dichlorophenylsulfonyl)-2-oxo-3-(pyridin-3-ylmethyl)-3,10-diazabicyclo[4.3.1]decan-5-yl)-1H-1,2,3-triazol-1-yl)propylcarbamoyl)-2-(6-(dimethylamino)-3-(dimethyliminio)-3H-xanthen-9-yl)benzoate from recombinant full length C-terminal FLAG-tagged FKBP51 (unknown origin).

The target in test [7] is Peptidyl-prolyl cis-trans isomerase FKBP1A (Homo sapiens, UniProt P62942). The experiment in a line: Displacement of fluorescent tracer 5-(3-(4-((1S,5S,6S)-10-(3,5-dichlorophenylsulfonyl)-2-oxo-3-(pyridin-3-ylmethyl)-3,10-diazabicyclo[4.3.1]decan-5-yl)-1H-1,2,3-triazol-1-yl)propylcarbamoyl)-2-(6-(dimethylamino)-3-(dimethyliminio)-3H-xanthen-9-yl)benzoate from recombinant full length C-terminal FLAG-tagged FKBP12 (unknown origin) expressed in Escherichia coli BL21 ([…]) cells incubated for 30 mins by fluorescence polarisation competition binding assay. The method in brief: as §2
Chain of Peptidyl-prolyl cis-trans isomerase FKBP1A (P62942 whole entry): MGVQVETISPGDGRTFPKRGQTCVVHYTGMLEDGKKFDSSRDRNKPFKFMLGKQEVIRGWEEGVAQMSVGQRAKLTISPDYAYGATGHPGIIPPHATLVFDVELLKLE

Test [8] is described as follows: as §3, with “FJBP12” for “FKBP52 (unknown origin)”.
Test [9] has as its target Peptidyl-prolyl cis-trans isomerase FKBP1B (Homo sapiens, UniProt P68106). The experiment in a line: Displacement of fluorescent tracer 5-(3-(4-((1S,5S,6S)-10-(3,5-dichlorophenylsulfonyl)-2-oxo-3-(pyridin-3-ylmethyl)-3,10-diazabicyclo[4.3.1]decan-5-yl)-1H-1,2,3-triazol-1-yl)propylcarbamoyl)-2-(6-(dimethylamino)-3-(dimethyliminio)-3H-xanthen-9-yl)benzoate from recombinant full length C-terminal FLAG-tagged FKBP12.6 (unknown origin) expressed in Escherichia coli BL21 (DE3) cells incubated for 30 mins by fluorescence polarisation competition assay. A digest of the protocol: as §2

The nature of test [10]: as §3, with “FKBP12.6” for “FKBP52”.

Bounds are passed on as bounds.

Chain of Peptidyl-prolyl cis-trans isomerase FKBP1B (P68106 whole entry): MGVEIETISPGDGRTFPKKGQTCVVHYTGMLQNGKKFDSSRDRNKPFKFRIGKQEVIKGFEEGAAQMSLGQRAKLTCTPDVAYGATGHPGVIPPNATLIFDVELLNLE

With `COc1ccc(CC[C@@H](OC(=O)[C@@H]2CCCCN2C(=O)[C@H](c2cc(OC)c(OC)c(OC)c2)C2CCCCC2)c2cccc(OCC(=O)O)c2)cc1OC`, the Kd (usually a measure of binding affinity in units of concentration) in [1] turned out to be 0.0098 µM. Besides, the deltaG in test [2] is -10.9 kcal/mol. The deltaH in test [3] was -11.2 kcal/mol.
Regarding `COc1ccc(CC[C@H]2OC(=O)[C@@H]3CCCCN3C(=O)[C@@H](C3CCCCC3)c3cc(OC)c(OC)c(c3)OC[C@@H](O)[C@H](O)COc3cccc2c3)cc1OC`, the Kd was 0.005 µM in [4]; 0.513 µM in test [5]; 0.022 µM in [7]; 0.009 µM in test [9]; 0.0069 µM in test [1]. Besides, the figures for the Selectivity ratio in test [6], in test [8] and in test [10] were 103, 4.4 and 1.8, respectively. Besides, in test [2], the deltaG is -11.1 kcal/mol. Moreover, the deltaH in [3] was -11.3 kcal/mol.
Turning to `COc1ccc(CC[C@H]2OC(=O)[C@@H]3CCCCN3C(=O)[C@@H](C3CCCCC3)c3cc(OC)c(OC)c(c3)OC[C@H](O)[C@@H](O)COc3cccc2c3)cc1OC`, the Kd in test [4] is 0.017 µM; in [5] it was 3.85 µM; in test [7] it was 0.044 µM; in test [9] it was 0.019 µM. Besides, the values for the Selectivity ratio in [6], in [8] and in test [10] were 227, 2.6 and 1.1, respectively.
On to `COc1ccc(CC[C@H]2OC(=O)[C@@H]3CCCCN3C(=O)[C@@H](C3CCCCC3)c3cc(OC)c(c(OC)c3)OCCOCCCCOc3cccc2c3)cc1OC`, for which the Kd in test [4] is 0.138 µM; in [5], > 10 µM; in test [7], 1.11 µM; in test [9], 0.429 µM. For the same compound, the Selectivity ratio in test [6] was > 72; in test [8] it was 8; in test [10], 3.1.
`COc1ccc(CC[C@H]2OC(=O)[C@@H]3CCCCN3C(=O)[C@@H](C3CCCCC3)c3cc(OC)c(OC)c(c3)OCCOCCCCOc3cccc2c3)cc1OC`: the Kd in test [4] is 0.061 µM; in [5], > 10 µM; in [7] it was 0.135 µM; in [9] it was 0.115 µM. Further, the Selectivity ratio in test [6] was > 164; in [8], 2.2; in test [10] it was 1.9.
Turning to `COc1ccc(CC[C@H]2OC(=O)[C@@H]3CCCCN3C(=O)[C@@H](C3CCCCC3)c3cc(OC)c(c(OC)c3)OCCCOCCCCOc3cccc2c3)cc1OC`, the Kd in [4] is 0.075 µM; in test [5], > 10 µM; in [7] it was 0.484 µM; in [9], 0.277 µM. Besides, the Selectivity ratio was > 133 in test [6], 6.4 in test [8] and 3.7 in test [10].
